From article PMC9715912 (Cell Reports, 2022)

What was measured:
Format in all cases: in vivo, Mus musculus
[1] = tested on: control and Tanycyte^ΔVegfa mice; experiment: Metabolic efficiency; details: chow, daily i.p. insulin 20 nmol/kg, Fig 5F,G
Glycemic change = details: single i.p. insulin injection, mean ± SEM
[2] = tested on: arcuate nucleus of control and Tanycyte^ΔVegfa mice; details: 2-DG 250 mg/kg with Ex-4_Cy3 120 nmol/kg; data not shown
[3] = tested on: hypothalamus (ME/ARC) and other CVOs; details: 120 nmol/kg i.p., 15 min before sacrifice; 2D planes from LSFM; Fig 2A
[4] = tested on: hypothalamus and hindbrain; details: 2-DG 250 mg/kg i.p. after 5 h food deprivation; Fig 3B
Procedure, shortened: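 Mice food-deprived 5 h, then given 2-DG (250 mg/kg i.p.). […] Brains were dissected, dehydrated through a tetrahydrofuran series, cleared in dibenzylether and imaged by whole-brain light-sheet microscopy. Signal was autofluorescence-unmixed, and the volume of signal dispersion was quantified. Blood glucose was tracked; mean ± SEM.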

## insulin: Insulin (Novorupid, Flex pen, 8-9670-79-202-2), Novo Nordisk
[1]
  change in fat oxidation in response to insulin, Tanycyte ΔVegfa mice: comparable with vehicle
Glycemic change; Tanycyte^ΔVegfa mice
  glycemic change (vehicle/insulin), Tanycyte ΔVegfa: 52% ± 2.08%
Glycemic change; control mice
  glycemic change (vehicle/insulin), controls: 62% ± 5.7%

## Ex-4_Cy3: fluorescent Exendin-4 labeled with Cy3, Novo Nordisk
[2]
  total fluorescence intensity, control vs Tanycyte ΔVegfa: comparable between groups

## Ex-4_VT^750: fluorescent labeled Exendin4 (VT750), Novo Nordisk
[3]
  brain regions with Ex-4_VT750 signal after systemic administration: detected in the ME/ARC, OLVT, AP, SFO, and choroid plexus

## O=CC[C@@H](O)[C@H](O)[C@H](O)CO [2-DG, 2-deoxyglucose]
[4]
  blood glucose (counter-regulatory response): increased
